According to ChEMBL document CHEMBL1944580, “Synthesis of novel sulfonamide-1,2,4-triazoles, 1,3,4-thiadiazoles and 1,3,4-oxadiazoles, as potential antibacterial and antifungal agents. Biological evaluation and conformational analysis studies” (2012):
Converted amounts (≈) assume the structure as drawn.

Tests used:
Aspergillus versicolor [1] = experiment: Antifungal activity against Aspergillus versicolor ATCC 11730 treated for 72 hrs followed by sub-cultivated for 5 days by serial dilution method; assay type: functional
How it was run: (§1)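 MFC obtained after the 72 h, 28 °C malt-broth microdilution (spore inoculum about 1.0 × 10^5 per well, compounds from 1 mg/ml DMSO). 2 µl was serially subcultured into 100 µl broth per well and incubated a further 5 days at 28 °C. MFC is the lowest concentration with no visible growth, taken as 99.5% killing of the original inoculum.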

Staphylococcus aureus [2] = experiment: Antibacterial activity against Staphylococcus aureus ATCC 6538 treated for 24 hrs followed by sub-cultivated for 72 hrs by micro dilution method; assay type: functional
How it was run: (§2)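 2 µl from each well was serially subcultured into 100 µl fresh broth per well and incubated a further 72 h. MBC is the lowest concentration with no visible growth, taken as 99.5% killing of the original inoculum. Streptomycin and ampicillin were the positive controls.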

Trichoderma viride [3] = experiment: Antifungal activity against Trichoderma viride IAM 5061 treated for 72 hrs followed by sub-cultivated for 5 days by serial dilution method; assay type: functional; how it was run: as §1
Bacillus cereus [4] = experiment: Antibacterial activity against Bacillus cereus clinical isolate treated for 24 hrs followed by sub-cultivated for 72 hrs by micro dilution method; assay type: functional; how it was run: as §2
Escherichia coli [5] = experiment: Antibacterial activity against Escherichia coli ATCC 35210 after 24 hrs by micro dilution method; assay type: functional; details: ATCC 35210, 24 h
How it was run: (§3)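 Microdilution MIC in 96-well plates. Bacterial suspensions adjusted in sterile saline to 1.0 × 10^5 CFU/ml, giving 1.0 × 10^4 cfu per well in LB broth. Compounds tested at up to 1 mg/ml. Plates incubated 24 h. MIC taken as the lowest concentration with no visible growth under a binocular microscope. OD at 655 nm was also read against a blank and the positive control. Streptomycin and ampicillin were the positive controls.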

Aspergillus niger [6] = experiment: Antifungal activity against Aspergillus niger ATCC 6275 after 72 hrs by serial dilution method; assay type: functional; details: ATCC 6275, 72 h
How it was run: (§4)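 Modified microdilution MIC. Spores were washed from malt agar cultures with sterile 0.85% saline containing 0.1% Tween 80 and adjusted to about 1.0 × 10^5 per 100 µl well in malt broth. Compounds were dissolved in DMSO (1 mg/ml). Plates incubated 72 h at 28 °C. MIC is the lowest concentration with no visible growth under a binocular microscope. Bifonazole and ketoconazole were the references.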

Aspergillus fumigatus [7] = experiment: Antifungal activity against Aspergillus fumigatus human isolate treated for 72 hrs followed by sub-cultivated for 5 days by serial dilution method; assay type: functional; how it was run: as §1
Listeria monocytogenes [8] = experiment: Antibacterial activity against Listeria monocytogenes NCTC 7973 treated for 24 hrs followed by sub-cultivated for 72 hrs by micro dilution method; assay type: functional; how it was run: as §2
Escherichia coli [9] = experiment: Antibacterial activity against Escherichia coli ATCC 35210 treated for 24 hrs followed by sub-cultivated for 72 hrs by micro dilution method; assay type: functional; how it was run: as §2
Listeria monocytogenes [10] = experiment: Antibacterial activity against Listeria monocytogenes NCTC 7973 after 24 hrs by micro dilution method; assay type: functional; details: NCTC 7973, 24 h; how it was run: as §3
Aspergillus flavus [11] = experiment: Antifungal activity against Aspergillus flavus ATCC 9643 after 72 hrs by serial dilution method; assay type: functional; details: ATCC 9643, 72 h; how it was run: as §4
Trichoderma viride [12] = experiment: Antifungal activity against Trichoderma viride IAM 5061 after 72 hrs by serial dilution method; assay type: functional; details: IAM 5061, 72 h; how it was run: as §4
Aspergillus versicolor [13] = experiment: Antifungal activity against Aspergillus versicolor ATCC 11730 after 72 hrs by serial dilution method; assay type: functional; details: ATCC 11730, 72 h; how it was run: as §4
Micrococcus flavus [14] = experiment: Antibacterial activity against Micrococcus flavus ATCC 10240 after 24 hrs by micro dilution method; assay type: functional; details: ATCC 10240, 24 h; how it was run: as §3
Bacillus cereus [15] = experiment: Antibacterial activity against Bacillus cereus clinical isolate after 24 hrs by micro dilution method; assay type: functional; how it was run: as §3
Penicillium ochrochloron [16] = experiment: Antifungal activity against Penicillium ochrochloron ATCC 9112 after 72 hrs by serial dilution method; assay type: functional; details: ATCC 9112, 72 h; how it was run: as §4
Aspergillus niger [17] = experiment: Antifungal activity against Aspergillus niger ATCC 6275 treated for 72 hrs followed by sub-cultivated for 5 days by serial dilution method; assay type: functional; how it was run: as §1
Talaromyces funiculosus [18] = experiment: Antifungal activity against Penicillium funiculosum ATCC 36839 treated for 72 hrs followed by sub-cultivated for 5 days by serial dilution method; assay type: functional; how it was run: as §1
Aspergillus fumigatus [19] = experiment: Antifungal activity against Aspergillus fumigatus human isolate after 72 hrs by serial dilution method; assay type: functional; how it was run: as §4
Salmonella typhimurium [20] = experiment: Antibacterial activity against Salmonella Typhimurium ATCC 13311 treated for 24 hrs followed by sub-cultivated for 72 hrs by micro dilution method; assay type: functional, Salmonella enterica subsp. enterica serovar Typhimurium; details: Salmonella enterica; how it was run: as §2
Penicillium ochrochloron [21] = experiment: Antifungal activity against Penicillium ochrochloron ATCC 9112 treated for 72 hrs followed by sub-cultivated for 5 days by serial dilution method; assay type: functional; how it was run: as §1
Fulvia fulva [22] = experiment: Antifungal activity against Fulvia fulva treated for 72 hrs followed by sub-cultivated for 5 days by serial dilution method; assay type: functional; how it was run: as §1
Talaromyces funiculosus [23] = experiment: Antifungal activity against Penicillium funiculosum ATCC 36839 after 72 hrs by serial dilution method; assay type: functional; details: ATCC 36839, 72 h; how it was run: as §4
Fulvia fulva [24] = experiment: Antifungal activity against Fulvia fulva after 72 hrs by serial dilution method; assay type: functional; how it was run: as §4
Salmonella typhimurium [25] = experiment: Antibacterial activity against Salmonella Typhimurium ATCC 13311 after 24 hrs by micro dilution method; assay type: functional, Salmonella enterica subsp. enterica serovar Typhimurium; details: Salmonella enterica, ATCC 13311, 24 h; how it was run: as §3
Pseudomonas aeruginosa [26] = experiment: Antibacterial activity against Pseudomonas aeruginosa ATCC 27853 treated for 24 hrs followed by sub-cultivated for 72 hrs by micro dilution method; assay type: functional; how it was run: as §2
Micrococcus flavus [27] = experiment: Antibacterial activity against Micrococcus flavus ATCC 10240 treated for 24 hrs followed by sub-cultivated for 72 hrs by micro dilution method; assay type: functional; how it was run: as §2
Enterobacter cloacae [28] = experiment: Antibacterial activity against Enterobacter cloacae human isolate after 24 hrs by micro dilution method; assay type: functional; how it was run: as §3
Pseudomonas aeruginosa [29] = experiment: Antibacterial activity against Pseudomonas aeruginosa ATCC 27853 after 24 hrs by micro dilution method; assay type: functional; details: ATCC 27853, 24 h; how it was run: as §3
Enterobacter cloacae [30] = experiment: Antibacterial activity against Enterobacter cloacae human isolate treated for 24 hrs followed by sub-cultivated for 72 hrs by micro dilution method; assay type: functional; how it was run: as §2
Staphylococcus aureus [31] = experiment: Antibacterial activity against Staphylococcus aureus ATCC 6538 after 24 hrs by micro dilution method; assay type: functional; details: ATCC 6538, 24 h; how it was run: as §3
Aspergillus flavus [32] = experiment: Antifungal activity against Aspergillus flavus ATCC 9643 treated for 72 hrs followed by sub-cultivated for 5 days by serial dilution method; assay type: functional; how it was run: as §1

Compound	MFC (Aspergillus versicolor [1]) [µM]	MBC (Staphylococcus aureus [2]) [µM]	MFC (Trichoderma viride [3]) [µM]	MBC (Bacillus cereus [4]) [µM]	MIC (Escherichia coli [5]) [µM]	MIC (Aspergillus niger [6]) [µM]	MFC (Aspergillus fumigatus [7]) [µM]	MBC (Listeria monocytogenes [8]) [µM]	MBC (Escherichia coli [9]) [µM]	MIC (Listeria monocytogenes [10]) [µM]	MIC (Aspergillus flavus [11]) [µM]	MIC (Trichoderma viride [12]) [µM]	MIC (Aspergillus versicolor [13]) [µM]	MIC (Micrococcus flavus [14]) [µM]	MIC (Bacillus cereus [15]) [µM]	MIC (Penicillium ochrochloron [16]) [µM]	MFC (Aspergillus niger [17]) [µM]	MFC (Talaromyces funiculosus [18]) [µM]	MIC (Aspergillus fumigatus [19]) [µM]	MBC (Salmonella typhimurium [20]) [µM]	also measured
CCNc1nnc(Cc2cc(OC)c(OC)cc2S(=O)(=O)N(C)C)o1	400 (≈ 148 µg/mL)	270 (≈ 100 µg/mL)	30 (≈ 11.1 µg/mL)	270 (≈ 100 µg/mL)	140 (≈ 51.9 µg/mL)	140 (≈ 51.9 µg/mL)	270 (≈ 100 µg/mL)	540 (≈ 200 µg/mL)	270 (≈ 100 µg/mL)	270 (≈ 100 µg/mL)	140 (≈ 51.9 µg/mL)	30 (≈ 11.1 µg/mL)	140 (≈ 51.9 µg/mL)	270 (≈ 100 µg/mL)	140 (≈ 51.9 µg/mL)	140 (≈ 51.9 µg/mL)	140 (≈ 51.9 µg/mL)	270 (≈ 100 µg/mL)	270 (≈ 100 µg/mL)	270 (≈ 100 µg/mL)	MFC (Penicillium ochrochloron [21]): 270 µM (≈ 100 µg/mL); MFC (Fulvia fulva [22]): 270 µM (≈ 100 µg/mL); MIC (Talaromyces funiculosus [23]): 140 µM (≈ 51.9 µg/mL); MIC (Fulvia fulva [24]): 270 µM (≈ 100 µg/mL); MIC (Salmonella typhimurium [25]): 140 µM (≈ 51.9 µg/mL); MBC (Pseudomonas aeruginosa [26]): 540 µM (≈ 200 µg/mL); MBC (Micrococcus flavus [27]): 540 µM (≈ 200 µg/mL); MIC (Enterobacter cloacae [28]): 670 µM (≈ 248 µg/mL); MIC (Pseudomonas aeruginosa [29]): 270 µM (≈ 100 µg/mL); MBC (Enterobacter cloacae [30]): 670 µM (≈ 248 µg/mL); MIC (Staphylococcus aureus [31]): 140 µM (≈ 51.9 µg/mL); MFC (Aspergillus flavus [32]): 400 µM (≈ 148 µg/mL)
CCCNc1nnc(Cc2cc(OC)c(OC)cc2S(=O)(=O)N(C)C)o1	390 (≈ 150 µg/mL)	260 (≈ 100 µg/mL)	130 (≈ 50 µg/mL)	260 (≈ 100 µg/mL)	630 (≈ 242 µg/mL)	130 (≈ 50 µg/mL)	260 (≈ 100 µg/mL)	260 (≈ 100 µg/mL)	630 (≈ 242 µg/mL)	130 (≈ 50 µg/mL)	130 (≈ 50 µg/mL)	70 (≈ 26.9 µg/mL)	260 (≈ 100 µg/mL)	130 (≈ 50 µg/mL)	260 (≈ 100 µg/mL)	130 (≈ 50 µg/mL)	390 (≈ 150 µg/mL)	780 (≈ 300 µg/mL)	130 (≈ 50 µg/mL)	260 (≈ 100 µg/mL)	MFC (Penicillium ochrochloron [21]): 260 µM (≈ 100 µg/mL); MFC (Fulvia fulva [22]): 260 µM (≈ 100 µg/mL); MIC (Talaromyces funiculosus [23]): 260 µM (≈ 100 µg/mL); MIC (Fulvia fulva [24]): 130 µM (≈ 50 µg/mL); MIC (Salmonella typhimurium [25]): 130 µM (≈ 50 µg/mL); MBC (Pseudomonas aeruginosa [26]): 260 µM (≈ 100 µg/mL); MBC (Micrococcus flavus [27]): 260 µM (≈ 100 µg/mL); MIC (Enterobacter cloacae [28]): 630 µM (≈ 242 µg/mL); MIC (Pseudomonas aeruginosa [29]): 260 µM (≈ 100 µg/mL); MBC (Enterobacter cloacae [30]): 750 µM (≈ 288 µg/mL); MIC (Staphylococcus aureus [31]): 260 µM (≈ 100 µg/mL); MFC (Aspergillus flavus [32]): 390 µM (≈ 150 µg/mL)
